Source: ChEMBL document CHEMBL2177069, “Novel peptidomimetic compounds containing redox active chalcogens and quinones as potential anticancer agents” (Eur J Med Chem, 2012)
pIC50: −log10 of the molar value. Active and inactive are the calls of the source. No cut-off for these calls is given here.

Tests used:
[1] = tested on: MCF7; test: Induction of oxidative stress in human MCF7 cells assessed as decrease in GSH level at 5 uM after 1 hr by DTNB assay relative to control; format: functional; parameters: scale not given: the % may be the effect or the level left
Procedure, shortened: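 MCF-7 cells (10^6) were treated for 1 h at 37 °C, trypsinized, and washed twice with cold PBS. GSH was extracted with chilled 5% metaphosphoric acid at 4 °C for 2 h, then the lysate was centrifuged. Supernatant was mixed with 0.2 M sodium phosphate pH 8.0 and 0.04 mM DTNB for 10 min at room temperature. Absorbance was read at 412 nm against a reagent blank, and GSH was quantified from a standard curve.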

[2] = tested on: A-431; test: Induction of apoptosis in human A431 cells assessed as late apoptotic cells at 13 uM after 12 hrs by FITC-annexin V/PI staining-based flow cytometric analysis (reference value: 7.4%); format: functional
[3] = tested on: MCF7; test: Induction of Cell cycle arrest in human MCF7 cells assessed as S phase cells at IC50 concentration after 24 hrs by PI-staining based flow cytometric analysis (reference value: 19%); format: functional
Procedure, shortened: (§1)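 MCF-7 cells (10^6) were treated for 24 h, with methanol as the vehicle control. Cells were fixed in cold 70% methanol at 4 °C for one day, washed with PBS, and permeabilized with 0.1% saponin in PBS. They were stained with propidium iodide plus RNase for 30 min. DNA content was read by flow cytometry, giving percentages of cells per cell-cycle phase.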

[4] = tested on: MCF7; test: Induction of Cell cycle arrest in human MCF7 cells assessed as G0/1 phase cells at IC50 concentration after 24 hrs by PI-staining based flow cytometric analysis (reference value: 68%); format: functional; procedure, shortened: as §1
[5] = tested on: A-431; test: Induction of apoptosis in human A431 cells assessed as early apoptotic cells at 13 uM after 12 hrs by FITC-annexin V/PI staining-based flow cytometric analysis (reference value: 0.6%); format: functional
[6] = tested on: A-431; test: Cytotoxicity against human A431 cells after 24 hrs by MTT assay; format: functional, cell-based; conditions: A-431, 24 h
Procedure, shortened: (§2)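 MTT assay. Cells were seeded at 50,000 cells/mL in medium with 10% fetal calf serum and grown for two days at 37 °C, 10% CO2. Serial dilutions of compound were then added for 24 h. MTT was added (final 0.5 mg/mL) for 2 h, and the formazan was pelleted, washed, dissolved in isopropanol with 0.4% HCl and read at 590 nm. IC50 is the concentration giving 50% of untreated-control absorbance, taken from dose-response curves; mean of two parallel experiments.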

[7] = tested on: MCF7; test: Induction of Cell cycle arrest in human MCF7 cells assessed as G2/M phase cells at IC50 concentration after 24 hrs by PI-staining based flow cytometric analysis (reference value: 13%); format: functional; procedure, shortened: as §1
[8] = tested on: A498; test: Cytotoxicity against human A498 cells after 24 hrs by MTT assay; format: functional, cell-based; conditions: A498, 24 h; procedure, shortened: as §2
[9] = tested on: A-431; test: Induction of apoptosis in human A431 cells assessed as caspase3/7 activation at 2.8 uM after 24 hrs by caspase-Glo assay; format: functional, cell-based
Procedure, shortened: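 A-431 cells (20,000/well, 384-well) were incubated with compound for 1, 2, 4, 6, 12 and 24 h in the dark at 37 °C, 5% CO2. Caspase-Glo 3/7 reagent was added for 30 min at room temperature in the dark. Luminescence was then read on a plate luminometer.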

[10] = tested on: Saccharomyces cerevisiae; test: Growth inhibition of GTT2-deficient Saccharomyces cerevisiae YLL060C mutant at 20 ug/disc after 24 to 48 hrs by agar diffusion assay; format: functional; conditions: read-out: DIZ
Procedure, shortened: (§3)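 S. cerevisiae deletion mutants or wild type grown on YPD, seeded into liquid agar medium at an optical density of 0.1. 6 mm paper discs soaked with methanolic compound solution were placed on the plates and incubated at 30 °C. Growth was checked after 1 and 2 days, and the inhibition zone diameter was recorded in mm.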

[11] = tested on: Saccharomyces cerevisiae; test: Growth inhibition of COX17-deficient Saccharomyces cerevisiae YLL009C mutant at 20 ug/disc after 24 to 48 hrs by agar diffusion assay; format: functional; conditions: read-out: DIZ; procedure, shortened: as §3
[12] = tested on: Saccharomyces cerevisiae; test: Growth inhibition of SOD1-deficient Saccharomyces cerevisiae YJR104C mutant at 20 ug/disc after 24 to 48 hrs by agar diffusion assay; format: functional; conditions: read-out: DIZ; procedure, shortened: as §3
[13] = tested on: MCF7; test: Cytotoxicity against human MCF7 cells after 24 hrs by MTT assay; format: functional, cell-based; conditions: MCF7, 24 h; procedure, shortened: as §2
[14] = tested on: Saccharomyces cerevisiae; test: Growth inhibition of RCK1-deficient Saccharomyces cerevisiae YGL158W mutant at 20 ug/disc after 24 to 48 hrs by agar diffusion assay; format: functional; conditions: read-out: DIZ; procedure, shortened: as §3
[15] = tested on: Saccharomyces cerevisiae; test: Growth inhibition of POS5-deficient Saccharomyces cerevisiae YPL188W mutant at 20 ug/disc after 24 to 48 hrs by agar diffusion assay; format: functional; conditions: read-out: DIZ; procedure, shortened: as §3
[16] = tested on: Saccharomyces cerevisiae; test: Growth inhibition of GSH2-deficient Saccharomyces cerevisiae YOL049W mutant at 20 ug/disc after 24 to 48 hrs by agar diffusion assay; format: functional; conditions: read-out: DIZ; procedure, shortened: as §3
[17] = tested on: A-431; test: Induction of apoptosis in human A431 cells assessed as early apoptotic cells at 8 uM after 12 hrs by FITC-annexin V/PI staining-based flow cytometric analysis (reference value: 0.6%); format: functional
[18] = tested on: A-431; test: Induction of apoptosis in human A431 cells after 12 hrs by FITC-annexin V/PI staining-based flow cytometric analysis; format: functional, cell-based
[19] = tested on: A-431; test: Induction of apoptosis in human A431 cells assessed as late apoptotic cells at 8 uM after 12 hrs by FITC-annexin V/PI staining-based flow cytometric analysis (reference value: 7.4%); format: functional
[20] = tested on: Saccharomyces cerevisiae; test: Growth inhibition of UFD2-deficient Saccharomyces cerevisiae YDL190C mutant at 20 ug/disc after 24 to 48 hrs by agar diffusion assay; format: functional; conditions: read-out: DIZ; procedure, shortened: as §3
[21] = tested on: A-431; test: Induction of apoptosis in human A431 cells assessed as early apoptotic cells at 11 uM after 12 hrs by FITC-annexin V/PI staining-based flow cytometric analysis (reference value: 0.6%); format: functional
[22] = tested on: Saccharomyces cerevisiae; test: Growth inhibition of PST2-deficient Saccharomyces cerevisiae YDR032C mutant at 20 ug/disc 24 to 48 hrs by agar diffusion assay; format: functional; conditions: read-out: DIZ; procedure, shortened: as §3
[23] = tested on: A-431; test: Induction of apoptosis in human A431 cells assessed as late apoptotic cells at 11 uM after 12 hrs by FITC-annexin V/PI staining-based flow cytometric analysis (reference value: 7.4%); format: functional
[24] = Cytotoxicity against human PHF cells after 24 hrs by MTT assay; format: cell-based; procedure, shortened: as §2
[25] = tested on: Saccharomyces cerevisiae; test: Growth inhibition of SOD2-deficient Saccharomyces cerevisiae YHR008C mutant at 20 ug/disc 24 to 48 hrs by agar diffusion assay; format: functional; conditions: read-out: DIZ; procedure, shortened: as §3
[26] = tested on: Saccharomyces cerevisiae; test: Growth inhibition of wild type Saccharomyces cerevisiae BY4741 at 20 ug/disc after 24 to 48 hrs by agar diffusion assay; format: functional; conditions: read-out: DIZ; procedure, shortened: as §3
[27] = tested on: HUVEC; test: Cytotoxicity against human HUVEC cells after 24 hrs by MTT assay; format: cell-based; procedure, shortened: as §2
[28] = tested on: Saccharomyces cerevisiae; test: Growth inhibition of WSC4-deficient Saccharomyces cerevisiae YHL028W mutant at 20 ug/disc 24 to 48 hrs by agar diffusion assay; format: functional; conditions: read-out: DIZ; procedure, shortened: as §3

CC1=C([Se]CC(OC(=O)CC[Se]c2ccccc2)C(=O)NCCCCCC(=O)OCc2ccccc2)C(=O)c2ccccc2C1=O (stereo not drawn)
Activity [1]: 62% | Activity [2]: 29.3% | Activity [3]: 6.8% | Activity [4]: 87% | Activity [5]: 4.1% | pIC50 [6]: 5.40 | Activity [7]: 6% | pIC50 [8]: 5.40 | Activity [9]: Active | zone of inhibition at 20 µg/disc [10]: 25 mm | zone of inhibition at 20 µg/disc [11]: 15 mm | zone of inhibition at 20 µg/disc [12]: 14 mm | pIC50 [13]: 5.05 | zone of inhibition at 20 µg/disc [14]: 15 mm | zone of inhibition at 20 µg/disc [15]: 17 mm | zone of inhibition at 20 µg/disc [16]: 15 mm | Activity [17]: 2.5% | Activity [18]: Dose-dependent effect | Activity [19]: 12.9% | zone of inhibition at 20 µg/disc [20]: 15 mm | Activity [21]: 7.7% | zone of inhibition at 20 µg/disc [22]: 16 mm | Activity [23]: 13.1% | pIC50 [24]: 5.22 | zone of inhibition at 20 µg/disc [25]: 19 mm | zone of inhibition at 20 µg/disc [26]: 0 mm | pIC50 [27]: 5.52 | zone of inhibition at 20 µg/disc [28]: 26 mm
